For assay [1], the target named is T1, Histone-lysine N-methyltransferase EHMT1 (Homo sapiens, UniProt Q9H9B1).
T1 sequence (Q9H9B1 whole entry): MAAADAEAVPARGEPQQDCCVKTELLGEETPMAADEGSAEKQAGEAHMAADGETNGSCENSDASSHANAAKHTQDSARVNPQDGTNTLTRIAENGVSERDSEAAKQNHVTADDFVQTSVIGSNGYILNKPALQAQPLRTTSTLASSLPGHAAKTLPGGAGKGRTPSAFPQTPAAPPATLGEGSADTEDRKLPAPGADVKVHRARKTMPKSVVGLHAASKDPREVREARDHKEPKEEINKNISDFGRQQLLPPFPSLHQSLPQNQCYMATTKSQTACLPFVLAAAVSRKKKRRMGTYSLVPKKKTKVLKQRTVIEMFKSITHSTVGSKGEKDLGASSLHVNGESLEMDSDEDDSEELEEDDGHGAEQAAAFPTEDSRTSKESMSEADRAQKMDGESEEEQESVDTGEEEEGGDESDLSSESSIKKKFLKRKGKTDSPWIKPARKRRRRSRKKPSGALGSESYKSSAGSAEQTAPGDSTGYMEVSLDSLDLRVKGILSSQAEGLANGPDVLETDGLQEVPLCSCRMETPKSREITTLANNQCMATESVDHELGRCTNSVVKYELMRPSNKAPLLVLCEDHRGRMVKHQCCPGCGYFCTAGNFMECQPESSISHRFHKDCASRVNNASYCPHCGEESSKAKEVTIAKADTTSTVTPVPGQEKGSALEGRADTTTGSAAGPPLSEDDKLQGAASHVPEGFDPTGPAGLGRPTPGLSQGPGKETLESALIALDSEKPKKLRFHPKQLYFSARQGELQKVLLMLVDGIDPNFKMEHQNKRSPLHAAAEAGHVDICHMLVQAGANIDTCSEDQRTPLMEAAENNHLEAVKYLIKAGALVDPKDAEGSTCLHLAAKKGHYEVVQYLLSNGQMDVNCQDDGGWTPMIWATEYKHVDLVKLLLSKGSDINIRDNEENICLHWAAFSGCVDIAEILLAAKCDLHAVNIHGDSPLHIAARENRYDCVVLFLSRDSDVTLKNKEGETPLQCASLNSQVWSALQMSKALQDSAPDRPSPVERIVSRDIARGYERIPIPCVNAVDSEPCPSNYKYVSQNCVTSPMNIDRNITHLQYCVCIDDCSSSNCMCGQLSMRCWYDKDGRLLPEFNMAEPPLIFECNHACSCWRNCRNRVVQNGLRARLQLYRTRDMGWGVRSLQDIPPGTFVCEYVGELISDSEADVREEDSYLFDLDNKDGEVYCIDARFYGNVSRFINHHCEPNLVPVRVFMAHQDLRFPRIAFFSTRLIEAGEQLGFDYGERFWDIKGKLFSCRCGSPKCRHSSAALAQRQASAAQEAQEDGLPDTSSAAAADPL
In words: Inhibition of human GLP (982 to 1266 residues) using H3 peptide substrate preincubated for 5 mins followed by SAM addition measured after 10 mins by SAHH-coupled biochemical assay.

In assay [2] the target is T2, Histone-lysine N-methyltransferase EHMT2 (Homo sapiens, UniProt Q96KQ7).
T2 sequence (Q96KQ7 whole entry): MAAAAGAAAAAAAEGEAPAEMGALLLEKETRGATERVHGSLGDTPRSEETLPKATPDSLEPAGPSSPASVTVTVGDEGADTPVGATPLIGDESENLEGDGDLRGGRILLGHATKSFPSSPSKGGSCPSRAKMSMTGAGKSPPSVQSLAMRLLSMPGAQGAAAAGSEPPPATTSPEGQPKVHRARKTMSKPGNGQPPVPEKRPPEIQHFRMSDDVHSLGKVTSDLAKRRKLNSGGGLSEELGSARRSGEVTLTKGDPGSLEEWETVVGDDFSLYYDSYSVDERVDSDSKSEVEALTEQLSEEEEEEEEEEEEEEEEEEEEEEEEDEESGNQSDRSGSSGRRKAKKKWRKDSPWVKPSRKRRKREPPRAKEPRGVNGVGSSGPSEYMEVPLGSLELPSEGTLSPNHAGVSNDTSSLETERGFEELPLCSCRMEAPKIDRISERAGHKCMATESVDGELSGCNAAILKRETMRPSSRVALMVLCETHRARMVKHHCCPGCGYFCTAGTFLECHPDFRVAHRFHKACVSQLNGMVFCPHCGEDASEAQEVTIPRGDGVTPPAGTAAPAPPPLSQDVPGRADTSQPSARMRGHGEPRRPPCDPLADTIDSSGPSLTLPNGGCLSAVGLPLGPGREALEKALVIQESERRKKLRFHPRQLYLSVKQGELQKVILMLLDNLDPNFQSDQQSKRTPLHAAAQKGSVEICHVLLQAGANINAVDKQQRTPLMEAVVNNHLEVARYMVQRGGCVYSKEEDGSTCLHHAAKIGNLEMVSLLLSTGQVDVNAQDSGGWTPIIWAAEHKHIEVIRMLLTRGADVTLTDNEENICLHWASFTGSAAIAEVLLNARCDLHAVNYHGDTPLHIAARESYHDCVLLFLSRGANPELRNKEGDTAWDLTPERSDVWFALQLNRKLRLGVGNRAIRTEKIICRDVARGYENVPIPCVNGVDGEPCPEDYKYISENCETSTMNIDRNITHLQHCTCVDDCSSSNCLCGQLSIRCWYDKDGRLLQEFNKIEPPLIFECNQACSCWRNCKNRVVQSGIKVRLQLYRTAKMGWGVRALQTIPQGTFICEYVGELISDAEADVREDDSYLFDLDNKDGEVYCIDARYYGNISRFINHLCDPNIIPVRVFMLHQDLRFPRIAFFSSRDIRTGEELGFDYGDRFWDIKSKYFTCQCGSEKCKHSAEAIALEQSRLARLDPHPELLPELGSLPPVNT
In words: Inhibition of human G9a (913 to 1193 residues) using H3 peptide substrate preincubated for 5 mins followed by SAM addition measured after 10 mins by SAHH-coupled biochemical assay.

Assay [3] deals with T1, Histone-lysine N-methyltransferase EHMT1. In words: Binding affinity to human GLP (982 to 1266 residues) assessed as dissociation constant measured after 1 hr by isothermal titration calorimetry method. In outline:
(§1)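 ITC at 25 °C in 50 mM Tris-HCl pH 7.5, 150 mM NaCl, 1% DMSO; 500 μM compound in syringe titrated into 50 μM G9a or GLP catalytic domain in cell (initial 0.4 μL injection then 13 injections), stirring 750 rpm; run time about 50 min; single binding site fit; mean ± SD of two independent measurements.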
(In ITC the heat of successive injections is recorded.)

Assay [4] addresses T2, Histone-lysine N-methyltransferase EHMT2. Put plainly: Binding affinity to human G9a (913 to 1193 residues) assessed as dissociation constant measured after 1 hr by isothermal titration calorimetry method. In outline: as §1
In assay [5] the target is T3, Histone-lysine N-methyltransferase EHMT2 (Homo sapiens) (UniProt Q96KQ7).
T3 sequence (whole entry): T2 sequence (Q96KQ7 whole entry)
In words: Inhibition of human G9a (913 to 1193 residues) assessed as covalent modification by measuring G9a adduct formation at 50 uM incubated for 1 hr by mass spectrometry relative to control. The essentials: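 Purified G9a or GLP catalytic domain (5 μM) in 50 mM Tris-HCl pH 7.5, 150 mM NaCl incubated with 50 μM compound or DMSO at room temperature (1 h, or 30 and 60 min in time course); intact mass by ESI LC/MS-TOF; adduct % = adduct/(protein + adduct) × 100.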

One may read the IC50 as the concentration at which inhibition is half-maximal. As usually defined, the Kd is the constant that tells how readily two partners part at equilibrium. `CCC(=O)Nc1cc(NC2CCN(C(C)C)CC2)c2cc(OC)c(OCCCN3CCCC3)cc2n1`: the results for the 50% inhibitory concentration (IC50) in assay [1] and in assay [2] were 151 nM and 211 nM, respectively. Moreover, the results for the dissociation constant Kd in assay [3] and in assay [4] were 16 nM and 48 nM, respectively.
The term inhibition denotes the percentage by which the read-out fell short of the control. As for `C=CC(=O)Nc1nc(NC2CCN(C(C)C)CC2)c2cc(OC)c(OCCCN3CCCC3)cc2n1`, the inhibition in assay [5] amounted to 40%.

The values above are taken from ChEMBL document CHEMBL5126600, “Discovery of the First-in-Class G9a/GLP Covalent Inhibitors” (J Med Chem, 2022).
